From ChEMBL document CHEMBL4359913, “Identification and characterization of benzo[d]oxazol-2(3H)-one derivatives as the first potent and selective small-molecule inhibitors of chromodomain protein CDYL” (Eur J Med Chem, 2019)
pIC50, pKd: −log10 of the molar value.

How the values were obtained:
[1] = target: T1, Chromodomain Y-like protein (Homo sapiens, UniProt Q9Y232); assay: Binding affinity to recombinant human N-terminal GST-tagged CDYL (1 to 60 residues) expressed in Escherichia coli […] by SPR analysis
T1 sequence (Q9Y232 whole entry): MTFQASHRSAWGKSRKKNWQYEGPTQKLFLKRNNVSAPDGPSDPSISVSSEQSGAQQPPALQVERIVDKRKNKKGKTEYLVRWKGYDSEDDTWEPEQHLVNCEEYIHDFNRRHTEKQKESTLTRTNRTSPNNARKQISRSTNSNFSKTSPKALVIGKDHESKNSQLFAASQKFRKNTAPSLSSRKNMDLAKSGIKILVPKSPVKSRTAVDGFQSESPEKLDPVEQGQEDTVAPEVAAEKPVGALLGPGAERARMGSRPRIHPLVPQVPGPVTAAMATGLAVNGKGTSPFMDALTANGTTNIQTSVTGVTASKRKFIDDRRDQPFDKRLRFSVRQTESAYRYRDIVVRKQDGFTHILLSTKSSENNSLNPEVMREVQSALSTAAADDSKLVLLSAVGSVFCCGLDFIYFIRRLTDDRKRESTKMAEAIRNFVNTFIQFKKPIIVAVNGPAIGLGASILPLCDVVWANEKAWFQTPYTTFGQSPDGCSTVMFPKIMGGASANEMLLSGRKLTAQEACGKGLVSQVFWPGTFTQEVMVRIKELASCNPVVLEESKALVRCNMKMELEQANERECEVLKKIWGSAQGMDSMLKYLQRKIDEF
Method in brief: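 GST-tagged chromodomain expressed in E. coli BL21 with 0.2 mM IPTG at 28 °C for 6 h. Purified on GSTrap, tag removed with PreScission protease. Amine-coupled to CM5 chip at pH 4.0–4.5 (5000–10000 RU). Compound run as a 1.5- or 2-fold series from 100 µM in PBSP with 5% DMSO, 25 °C, 30 µL/min, 60 s association and 60 s dissociation.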

[2] = target: T2, Testis-specific chromodomain protein Y 1 (Homo sapiens, UniProt Q9Y6F8); assay: Binding affinity to recombinant human N-terminal GST-tagged CDY1 (1 to 65 residues) expressed in Escherichia coli […] by SPR analysis
T2 sequence (Q9Y6F8 whole entry): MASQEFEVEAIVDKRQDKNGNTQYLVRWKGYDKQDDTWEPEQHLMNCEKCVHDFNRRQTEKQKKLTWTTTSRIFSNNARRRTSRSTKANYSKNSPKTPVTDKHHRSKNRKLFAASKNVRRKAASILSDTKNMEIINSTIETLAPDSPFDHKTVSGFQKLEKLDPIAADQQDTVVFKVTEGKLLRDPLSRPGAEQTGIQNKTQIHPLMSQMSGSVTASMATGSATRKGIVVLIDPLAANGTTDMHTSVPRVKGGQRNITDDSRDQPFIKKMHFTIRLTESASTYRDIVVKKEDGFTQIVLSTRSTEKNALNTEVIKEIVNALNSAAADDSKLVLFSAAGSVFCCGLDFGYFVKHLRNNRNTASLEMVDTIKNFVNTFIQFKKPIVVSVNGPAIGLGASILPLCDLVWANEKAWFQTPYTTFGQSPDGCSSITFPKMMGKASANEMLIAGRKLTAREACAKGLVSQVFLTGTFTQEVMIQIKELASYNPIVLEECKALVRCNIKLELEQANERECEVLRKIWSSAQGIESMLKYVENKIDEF
Method in brief: (§1)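 Chromodomain expressed with N-terminal GST tag in E. coli BL21 (IPTG 0.2 mM at OD600 0.6–0.8, 28 C for 6 h), GSTrap purified, tag cleaved by PreScission protease, amine-coupled to CM5 chip at pH 4.0–4.5 (5000–10000 RU). […] Mean ± SD of at least two replicates, each in duplicate.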

[3] = target: T3, Chromobox protein homolog 7 (Homo sapiens, UniProt O95931); assay: Binding affinity to recombinant human N-terminal GST-tagged CBX7 (1 to 62 residues) expressed in Escherichia coli […] by SPR analysis; method in brief: as §1
T3 sequence (O95931 whole entry): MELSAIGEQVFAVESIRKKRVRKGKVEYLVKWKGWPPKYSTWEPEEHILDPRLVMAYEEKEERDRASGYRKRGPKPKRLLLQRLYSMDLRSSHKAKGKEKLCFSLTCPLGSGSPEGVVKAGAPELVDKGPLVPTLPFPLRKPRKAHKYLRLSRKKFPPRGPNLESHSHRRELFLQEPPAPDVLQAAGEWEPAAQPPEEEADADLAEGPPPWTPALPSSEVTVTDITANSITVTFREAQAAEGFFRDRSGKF

HEK-293T = assay: Cytotoxicity against human HEK293T cells assessed as reduction in cell viability incubated for 24 hrs by CCK8 assay
SH-SY5Y = assay: Cytotoxicity against human SH-SY5Y cells assessed as reduction in cell viability incubated for 24 hrs by CCK8 assay

| SMILES | pKd [1] | pKd [2] | pKd [3] | pIC50 (HEK-293T) | pIC50 (SH-SY5Y) |
| --- | --- | --- | --- | --- | --- |
| CN(C)C1CCN(C(=O)Cn2c(=O)oc3ccccc32)CC1 | 5.02 | 4.47 | – | – | – |
| CCN(CC)C1CCN(C(=O)Cn2c(=O)oc3ccccc32)CC1 | 5.24 | – | 4.33 | – | – |
| CCCCN1C(=O)C(O)(CC(=O)c2cccc(OC)c2)c2ccccc21 (configuration not stated) | 4.00 | 4.76 | 5.06 | – | – |
| O=C(Cn1c(=O)oc2ccc(F)cc21)c1c[nH]c2ccccc12 | 5.29 | 4.63 | 5.01 | – | – |
| COc1cccc(C(=O)Cn2c(=O)[nH]c3ccc(Cl)cc32)c1 | 4.83 | 4.15 | 4.54 | < 3.70 | < 3.70 |
| O=C(Cn1c(=O)oc2ccc(Br)cc21)c1ccc2ccccc2c1 | 5.24 | 4.83 | 5.02 | – | – |
| COc1cccc(NC(=O)Cn2c(=O)oc3ccccc32)c1 | 5.14 | 6.00 | 4.83 | – | – |
| CN1CCc2c(sc3c2C(=O)N[C@@H](/C=C\c2ccccc2)N3)C1 | 4.25 | – | – | – | – |
| N#Cc1ccc2oc(=O)n(CC(=O)c3ccc4ccccc4c3)c2c1 | 4.00 | 4.15 | – | – | – |
| CN(C)c1ccc(C(=O)Cn2c(=O)oc3ccc(F)cc32)cc1 | 4.05 | 4.46 | 4.11 | – | – |
| COCCCNC(=O)Cc1c(C)c2c(O)cc(C)cc2oc1=O | 4.59 | – | – | – | – |
| CCN(CC)C1CCN(C(=O)Cn2c(=O)oc3ccc(F)cc32)CC1 | 5.55 | 5.35 | 5.55 | – | – |
| N#Cc1ccc2oc(=O)n(CC(=O)c3c[nH]c4ccccc34)c2c1 | 4.01 | 5.34 | 4.33 | – | – |
| O=C(CN1C(=O)COc2ccccc21)c1ccc2ccccc2c1 | 4.28 | 4.40 | 4.58 | – | – |
| O=C(Cn1c(=O)oc2ccc(F)cc21)c1ccc2ccccc2c1 | 4.70 | 3.68 | 4.40 | – | – |
| CCCN1C(=O)C(O)(CC(=O)c2cccc3ccccc23)c2ccccc21 (configuration not stated) | 4.64 | 4.68 | 4.69 | – | – |
| Nc1ccc2c(c1)sc(=O)n2CC(=O)c1c[nH]c2ccccc12 | 5.46 | 4.29 | 5.19 | – | – |
| COc1cccc(C(=O)CN2C(=O)COc3ccccc32)c1 | 4.89 | 4.95 | 4.28 | – | – |
| CCCC(=O)Nc1ccc(Cl)c(NC(=O)COc2ccccc2OC)c1 | 4.85 | – | – | – | – |
| COc1cccc(C(=O)Cn2c(=O)oc3ccccc32)c1 | 5.31 | 5.24 | – | – | – |
| O=C(Cn1c(=O)oc2ccccc21)Nc1ccc2ccccc2c1 | 4.72 | 4.69 | 4.71 | – | – |
| CN1C(=O)C(O)(CC(=O)c2ccc3ccccc3c2)c2ccccc21 (configuration not stated) | 4.71 | 4.54 | 5.29 | – | – |
| CC(C)N1C(=O)[C@@](O)(CC(=O)c2cccc3ccccc23)c2ccccc21 | 4.26 | – | – | – | – |
| C=CCN1C(=O)C(O)(CC(=O)c2ccc3ccccc3c2)c2ccccc21 (configuration not stated) | 4.50 | 4.61 | – | – | – |
| O=C(Cn1c(=O)sc2cc([N+](=O)[O-])ccc21)c1ccc2ccccc2c1 | 4.57 | 3.91 | – | – | – |
| COc1cccc(C(=O)CC2C(=O)Nc3ccc(Cl)cc32)c1 (racemic) | 5.92 | < 3.70 | – | 4.43 | 4.36 |
| O=C(CN1C(=O)COc2ccccc21)c1c[nH]c2ccccc12 | 4.22 | 3.96 | 4.43 | – | – |
| O=C(Cn1c(=O)oc2cc(Br)ccc21)c1ccc2ccccc2c1 | 4.54 | 5.77 | 4.53 | – | – |

| SMILES | pKd [1] | pKd [2] | pKd [3] | pIC50 (HEK-293T) | pIC50 (SH-SY5Y) |
| --- | --- | --- | --- | --- | --- |
| COc1cccc(C(=O)Cn2c(=O)oc3ccc(C#N)cc32)c1 | – | 4.38 | 4.71 | – | – |
| CCN(CC)CCOC(=O)CCc1cccc2ccccc12 | 4.22 | – | – | – | – |
| COc1ccccc1[C@@H]1NC(=O)c2c(sc3c2CCN(C)C3)N1 | 4.27 | – | – | – | – |
| COc1ccc2oc(=O)n(CC(=O)c3ccc(N(C)C)cc3)c2c1 | 4.81 | 5.57 | 5.21 | – | – |
| O=C(Cn1c(=O)oc2ccccc21)c1c[nH]c2ccccc12 | 5.72 | 4.68 | 5.03 | – | – |
| O=C(Cn1c(=O)oc2ccccc21)Nc1cccc2ccccc12 | 4.54 | 6.10 | < 3.70 | – | – |
| O=C(Cn1c(=O)oc2ccccc21)c1cccc2ccccc12 | 5.52 | 5.19 | 4.52 | – | – |
| COc1cccc(C(=O)Cn2cnc3ccccc32)c1 | 5.00 | 5.40 | – | – | – |
| COc1ccc(C(=O)Cn2c(=O)oc3ccccc32)cc1OC | 4.84 | 4.62 | 4.31 | – | – |
| O=C(Cn1c(=O)oc2ccccc21)N1CCC(N2CCOCC2)CC1 | 4.59 | 4.68 | 5.25 | – | – |
| COc1ccc2oc(=O)n(CC(=O)c3ccc4ccccc4c3)c2c1 | 5.82 | 5.82 | 4.23 | – | – |
| O=C(Cn1c(=O)oc2ccccc21)N1CCC(N2CCCCC2)CC1 | 4.93 | 4.29 | 4.87 | – | – |
| CCCN1C(=O)C(O)(CC(=O)c2cc(Br)c(Br)o2)c2cc(Cl)ccc21 (configuration not stated) | 4.81 | – | 4.80 | – | – |
| COc1ccc2oc(=O)n(CC(=O)c3ccc(OC)c(OC)c3)c2c1 | 5.26 | 4.95 | 5.41 | – | – |
| C[C@@H](CN1CCCC1)OC(=O)c1ccc(Cl)cc1Cl | 3.57 | – | – | – | – |
| CCCN1C(=O)C(O)(CC(=O)c2ccc3c(c2)CCCC3)c2ccccc21 (configuration not stated) | 4.30 | 4.05 | 5.14 | – | – |
| O=C(Cn1c(=O)sc2cc([N+](=O)[O-])ccc21)c1c[nH]c2ccccc12 | 4.14 | 4.84 | 5.06 | – | – |
| COc1cccc(C(=O)Cn2c(=O)oc3ccc(F)cc32)c1 | 5.21 | – | 5.47 | – | – |
| CN(C)c1ccc(C(=O)Cn2c(=O)oc3ccccc32)cc1 | 4.92 | – | 4.44 | – | – |
| COc1ccc(C(=O)Cn2c(=O)oc3ccc(F)cc32)cc1OC | 4.69 | 5.36 | 4.54 | – | – |
| CN1C(=O)C(O)(CC(=O)c2cccc3ccccc23)c2ccccc21 (configuration not stated) | 3.89 | 4.61 | 5.62 | – | – |
| COc1cccc(C(=O)Cn2c(=O)oc3ccc(OC)cc32)c1 | 5.11 | 4.81 | 4.76 | – | – |
| CC(C)N1C(=O)C(O)(CC(=O)c2ccco2)c2ccccc21 (configuration not stated) | 4.88 | 4.21 | 4.39 | – | – |
| O=C(Cn1c(=O)oc2ccc([N+](=O)[O-])cc21)N1CCC(N2CCCC2)CC1 | 4.77 | 4.25 | – | – | – |
| COc1ccc2oc(=O)n(CC(=O)c3c[nH]c4ccccc34)c2c1 | 5.14 | 4.44 | 4.69 | – | – |
| Nc1ccc2c(c1)sc(=O)n2CC(=O)c1ccc2ccccc2c1 | 5.31 | – | < 3.70 | – | – |
| COc1cccc(C(=O)/C=C2\C(=O)Nc3ccc(Cl)cc32)c1 | 4.81 | 4.99 | – | 4.78 | 4.67 |
